According to ChEMBL document CHEMBL3124843, “Synthesis, cytostatic, antimicrobial, and anti-HCV activity of 6-substituted 7-(het)aryl-7-deazapurine ribonucleosides” (J Med Chem, 2014):
pEC50, pIC50: −log10 of the molar value. Active and inactive are the calls of the source. No rule for the calls is given here.

Key:
Hepatitis C virus [1] = assay: Antiviral activity against Hepatitis C virus subtype 2a infected in human HuH7 cells; type: functional, organism-based, Hepacivirus hominis; conditions: genotype 2a, Huh-7
Candida tropicalis = assay: Antifungal activity against Candida tropicalis after 48 hrs; type: functional, organism-based
Candida albicans = assay: Antifungal activity against Candida albicans after 48 hrs; type: functional, organism-based
Escherichia coli [2] = assay: Antibacterial activity against Escherichia coli CCM 3954 after 24 hrs; type: functional, organism-based
Hepatitis C virus [3] = assay: Antiviral activity against Hepatitis C virus subtype 1b infected in human HuH7 cells; type: functional, organism-based, Hepacivirus hominis; conditions: genotype 1b, Huh-7
Escherichia coli [4] = assay: Antibacterial activity against multi-resistant Escherichia coli C/16702 after 24 hrs; type: functional, organism-based
Pichia kudriavzevii = assay: Antifungal activity against Candida crusei after 48 hrs; type: functional, organism-based
HL-60 = assay: Antiproliferative activity against human HL60 cells after 72 hrs by XTT assay; type: functional, cell-based; conditions: HL-60, 72 h
Method in brief: (§1)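 Antiproliferative test on HL-60 promyelocytic leukemia and HeLa S3 cervical carcinoma cells growing in liquid suspension.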

[5] = Antiproliferative activity against human HeLaS3 cells after 72 hrs by XTT assay; type: functional, cell-based; conditions: HeLa S3, 72 h; method in brief: as §1
A549 = assay: Cytostatic activity against human A549 cells after 72 hrs by MTT assay; type: functional, cell-based; conditions: A549, 72 h
Method in brief: (§2)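 IC50 is the concentration that cuts cell growth by 50%, read by quantitative metabolic MTT staining after a 3-day treatment. The resistant sublines were made by raising the concentration of the cytotoxic drug step by step. CEM-DNR-bulk (daunorubicin-selected) stably overexpresses mrp-1. K562-TAX (paclitaxel-selected) expresses only mdr-1. HCT116p53−/− carries null p53 alleles. BJ and MRC-5 are nonmalignant fibroblasts.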

[6] = Cytostatic activity against human CEM-DNR-bulk cells after 72 hrs by MTT assay; type: functional, cell-based; method in brief: as §2
HCT-116 [7] = assay: Cytostatic activity against p53-deficient human HCT116 cells after 72 hrs by MTT assay; type: functional, cell-based; conditions: HCT-116, 72 h; method in brief: as §2
BJ = assay: Cytostatic activity against human BJ cells after 72 hrs by MTT assay; type: ADME, cell-based; method in brief: as §2
Enterococcus faecalis = assay: Antibacterial activity against Enterococcus faecalis CCM 4224 after 24 hrs; type: functional, organism-based
Staphylococcus aureus [8] = assay: Antibacterial activity against methicillin-resistant Staphylococcus aureus MRSA 4591 after 24 hrs; type: functional, organism-based
Staphylococcus aureus [9] = assay: Antibacterial activity against Staphylococcus aureus CCM 3953 after 24 hrs; type: functional, organism-based
MRC5 = assay: Cytostatic activity against human MRC5 cells after 72 hrs by MTT assay; type: ADME, cell-based; conditions: MRC5, 72 h; method in brief: as §2
[10] = test system: Staphylococcus haemolyticus; assay: Antibacterial activity against methicillin-resistant Staphylococcus haemolyticus A/16568 after 24 hrs; type: functional, organism-based
K562 [11] = assay: Cytostatic activity against human K562 cells after 72 hrs by MTT assay; type: functional, cell-based; conditions: K562, 72 h; method in brief: as §2
CCRF-CEM = assay: Cytostatic activity against human CCRF-CEM cells after 72 hrs by MTT assay; type: functional, cell-based; method in brief: as §2
[12] = Cytotoxicity against human HuH7 cells infected with Hepatitis C virus subtype 2a; type: cell-based, Huh-7
Pseudomonas aeruginosa [13] = assay: Antibacterial activity against Pseudomonas aeruginosa CCM 3955 after 24 hrs; type: functional, organism-based
HCT-116 [14] = assay: Cytostatic activity against human HCT116 cells after 72 hrs by MTT assay; type: functional, cell-based; conditions: HCT-116, 72 h; method in brief: as §2
Candida parapsilosis = assay: Antifungal activity against Candida parapsilosis after 48 hrs; type: functional, organism-based
HepG2 = assay: Antiproliferative activity against human HepG2 cells after 72 hrs by XTT assay; type: functional, cell-based; conditions: HepG2, 72 h
K562 [15] = assay: Cytostatic activity against paclitaxel-resistant human K562 cells after 72 hrs by MTT assay; type: functional, cell-based; conditions: K562, 72 h; method in brief: as §2
[16] = Cytotoxicity against human HuH7 cells infected with Hepatitis C virus subtype 1b; type: cell-based, Huh-7
Pseudomonas aeruginosa [17] = assay: Antibacterial activity against multi-resistant Pseudomonas aeruginosa A/16575 after 24 hrs; type: functional, organism-based

Compound | pEC50 (Hepatitis C virus [1]) | Activity (Candida tropicalis) | Activity (Candida albicans) | Activity (Escherichia coli [2]) | pEC50 (Hepatitis C virus [3]) | Activity (Escherichia coli [4]) | Activity (Pichia kudriavzevii) | pIC50 (HL-60) | pIC50 [5] | pIC50 (A549) | pIC50 [6] | pIC50 (HCT-116 [7]) | pIC50 (BJ) | Activity (Enterococcus faecalis) | Activity (Staphylococcus aureus [8]) | Activity (Staphylococcus aureus [9]) | pIC50 (MRC5) | Activity [10] | pIC50 (K562 [11]) | pIC50 (CCRF-CEM) | further results
Nc1nc(N)c2c(-c3ccccc3)cn([C@@H]3O[C@H](CO)[C@@H](O)[C@H]3O)c2n1 | < 4.36 | inactive | inactive | inactive | < 4.36 | inactive | inactive | < 4.82 | < 4.70 | < 4.70 | < 4.70 | < 4.70 | < 4.00 | inactive | inactive | inactive | < 4.00 | inactive | < 4.70 | < 4.70 | CC50 [12]: > 44 µM; Activity (Pseudomonas aeruginosa [13]): inactive; pIC50 (HCT-116 [14]): < 4.70; Activity (Candida parapsilosis): inactive; pIC50 (HepG2): < 4.70; pIC50 (K562 [15]): < 4.70; CC50 [16]: > 44 µM; Activity (Pseudomonas aeruginosa [17]): inactive
Nc1nc2c(c(-c3cc4ccccc4o3)cn2[C@@H]2O[C@H](CO)[C@@H](O)[C@H]2O)c(=O)[nH]1 | < 4.36 | inactive | inactive | inactive | < 4.36 | inactive | inactive | < 4.70 | < 4.70 | < 4.00 | < 4.70 | < 4.00 | < 4.00 | inactive | inactive | inactive | < 4.00 | inactive | < 4.70 | < 4.70 | CC50 [12]: > 44 µM; Activity (Pseudomonas aeruginosa [13]): inactive; pIC50 (HCT-116 [14]): < 4.00; Activity (Candida parapsilosis): inactive; pIC50 (HepG2): < 4.70; pIC50 (K562 [15]): < 4.70; CC50 [16]: > 44 µM; Activity (Pseudomonas aeruginosa [17]): inactive
Cc1nc(N)c2c(I)cn([C@@H]3O[C@H](CO)[C@@H](O)[C@H]3O)c2n1 | < 4.36 | inactive | inactive | inactive | 5.61 | inactive | inactive | 5.69 | 5.38 | 4.92 | 5.46 | < 4.70 | 4.61 | inactive | inactive | inactive | 4.07 | inactive | 5.29 | 5.04 | CC50 [12]: > 44 µM; Activity (Pseudomonas aeruginosa [13]): inactive; pIC50 (HCT-116 [14]): < 4.70; Activity (Candida parapsilosis): inactive; pIC50 (HepG2): 5.20; pIC50 (K562 [15]): 5.95; CC50 [16]: > 44 µM; Activity (Pseudomonas aeruginosa [17]): inactive
